Test results as given in ChEMBL document CHEMBL1141264, “Cucurbitane-type triterpenoids from the fruits of Momordica charantia and their cancer chemopreventive effects” (J Nat Prod, 2007).

Columns and labels:
Mus musculus [1] = organism: Mus musculus; test: Inhibition of DMBA-induced carcinogenesis in mouse assessed as reduction in papilloma bearing mouse after 10 weeks; format: functional; set-up: scale not given: the % may be the effect or the level left
Procedure, shortened: (§1)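 Mouse skin two-stage model, DMBA initiation and TPA promotion. Promotion with TPA 1.7 nmol; treated groups received 85 nmol test compound with each TPA application. Read-outs were % of mice bearing papillomas and mean papillomas per mouse, scored at 10 and 20 weeks. Papilloma numbers compared by Student's t-test.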

Mus musculus [2] = organism: Mus musculus; test: Inhibition of DMBA-induced carcinogenesis in mouse assessed as reduction in papilloma bearing mouse after 20 weeks; format: functional; set-up: scale not given: the % may be the effect or the level left; procedure, shortened: as §1
Raji [3] = test: Inhibition of TPA-induced Epstein-Barr virus early antigen in Raji cells at 1000 mol ratio/TPA relative to control; values are per cent of control; conditions: human gammaherpesvirus 4
Mus musculus [4] = test: Inhibition of peroxynitrite-induced carcinogenesis in po dosed mouse skin assessed as incidence of papilloma bearing mouse after 20 weeks; format: functional; set-up: scale not given: the % may be the effect or the level left
Procedure, shortened: (§2)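 Mouse back shaved and initiated topically with peroxynitrite (PN) 390 nmol in 1 mM NaOH (0.1 mL). Test compound given orally at 0.0025% in drinking water from 1 week before to 1 week after initiation. From 1 week after initiation, TPA (1 μg, 1.7 nmol) in acetone applied twice weekly. 15 mice per group. Papilloma incidence and papillomas per mouse recorded weekly for 20 weeks; papillomas counted once about 1 mm × 1 mm. Student's t-test used.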

Mus musculus [5] = organism: Mus musculus; test: Inhibition of DMBA-induced carcinogenesis in mouse assessed as number of papillomas per mouse after 20 weeks; format: functional; procedure, shortened: as §1
Mus musculus [6] = test: Inhibition of peroxynitrite-induced carcinogenesis in po dosed mouse skin assessed as reduction in papilloma bearing animals after 20 weeks; format: functional; procedure, shortened: as §2
Raji [7] = test: Inhibition of TPA-induced Epstein-Barr virus early antigen in Raji cells at 500 mol ratio/TPA relative to control; values are per cent of control; conditions: human gammaherpesvirus 4
Mus musculus [8] = organism: Mus musculus; test: Inhibition of DMBA-induced carcinogenesis in mouse assessed as number of papillomas per mouse after 10 weeks; format: functional; procedure, shortened: as §1
Raji [9] = test: Inhibition of TPA-induced Epstein-Barr virus early antigen in Raji cells at 10 mol ratio/TPA relative to control; values are per cent of control; conditions: human gammaherpesvirus 4
[10] = Cytotoxicity against human Raji cells assessed as cell viability at 1000 mol ratio/TPA relative to control; format: cell-based; conditions: read-out: Activity
Procedure, shortened: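 Raji cells stimulated with TPA at 32 pmol (20 ng), taken as 100% positive control. Test compound added at mol ratio to TPA of 1000, 500, 100 or 10 (1000:1 = 32 nmol). EBV-EA induction expressed as % of positive control; Raji cell viability recorded as % at the 1000 ratio. IC50 as mol ratio to TPA inhibiting 50% of control.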

[11] = Scavenging activity against NO generation in NOR1-induced cell culture; format: functional
Procedure, shortened: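 Cultured-cell screen for scavenging of NO released by the NO donor NOR 1. Activity expressed as inhibitory ratio (IR) against NOR 1 action, with glycyrrhizin and carboxy-PTIO as reference compounds.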

Raji [12] = test: Inhibition of TPA-induced Epstein-Barr virus early antigen in Raji cells at 100 mol ratio/TPA relative to control; values are per cent of control; conditions: human gammaherpesvirus 4

CO[C@@H]1O[C@]23C=C[C@@H]4[C@@]1(CC[C@]1(C)[C@@H]([C@H](C)C/C=C/C(C)(C)OC)CC[C@@]41C)[C@@H]2CC[C@H](O)C3(C)C
Activity (Mus musculus [1]): 33% | Activity (Mus musculus [2]): 80% | level, % of control (Raji [3]): 0% | Activity (Mus musculus [4]): 80% | Activity (Mus musculus [5]): 3.9 | Activity (Mus musculus [6]): 4.5 | level, % of control (Raji [7]): 19% | Activity (Mus musculus [8]): 2.1 | level, % of control (Raji [9]): 83.9% | viability at 1000 mol ratio/TPA [10]: 70% | inhibitory ratio (IR) against NOR 1 action [11]: 1.9 | level, % of control (Raji [12]): 42.4%
